Screens as filed in PubChem.
An excerpt weighted towards active compounds, which were near 3.8% of everything screened.
T cell HTS: modulators of CD8 T cell-vesicle binding, primary screen, mouse 2C CD8+ T cells, flow cytometry | response (vesicle binding), % at 7 µM | actives 0.068% (n = 330,000) | 2C CD8+ T cell-vesicle binding; hits give low values;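 active = response, share of CD8 T cells binding vesicles, and their 90th percentile fluorescence all below set limits, cut at about 80% in these data, passing the limit was not always enough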;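 note: values below 100% mean blocked vesicle binding to the CD8+ T cells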
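Assay system – 2C mouse CD8+ T cells · Also added – QL9-loaded Drosophila micro-vesicles · Timing – Cell–vesicle co-incubation 1.5 h at 37 °C, staining 20 min on ice · Signal – flow cytometry of vesicle-bound cells · Measure – percent CD8+ FL2 mean versus row control · Controls – Peptide-free naked vesicles (low) and QL9 vesicles with 0.7% DMSO vehicle (high)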
Beta2AR agonist: beta2AR agonists driving receptor internalization, primary screen, cell-based, FAP fluorogen, flow cytometry; response, % (concentration not given with the values); actives 0.43% (n = 340,000); Am2.2-beta2AR cells; Beta-2 adrenergic receptor (Homo sapiens), P07550;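 active = response above a set limit, near 3 SD of response in nonfluorescent compounds, cut at about 42% in these data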
Target sequence (P07550 whole entry, looked up): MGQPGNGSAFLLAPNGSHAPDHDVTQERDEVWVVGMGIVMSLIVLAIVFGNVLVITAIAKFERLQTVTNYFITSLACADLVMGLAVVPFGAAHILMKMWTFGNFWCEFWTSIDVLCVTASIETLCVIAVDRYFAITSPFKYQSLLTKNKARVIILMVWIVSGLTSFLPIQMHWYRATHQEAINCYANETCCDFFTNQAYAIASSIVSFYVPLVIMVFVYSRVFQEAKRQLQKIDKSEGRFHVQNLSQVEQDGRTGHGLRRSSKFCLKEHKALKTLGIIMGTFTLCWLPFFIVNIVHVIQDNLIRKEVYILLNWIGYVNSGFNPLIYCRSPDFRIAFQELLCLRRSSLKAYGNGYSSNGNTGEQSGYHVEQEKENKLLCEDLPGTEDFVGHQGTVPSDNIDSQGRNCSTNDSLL
rCAG RNA binder: binders of r(CAG) RNA repeats, primary screen, biochemical, fluorescence; actives 1.3% (n = 370,000); inhibition, % at 3 µM; r(CAG) RNA repeat, TO-PRO-1 dye displacement fluorescence;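 active = inhibition above the plate cutoff, the mean of all test compounds on that plate plus 3 SD, cut at about 35% in these data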;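 note: 0% = DMSO alone and 100% = 100 µM mitoxantrone as full dye displacement; higher means more dye released from RNA so lower well fluorescence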
MPTP inh: mitochondrial permeability transition pore inhibitors, primary screen, biochemical, isolated mouse mitochondria, absorbance. Ca2+ swelling absorbance, 30 min. inhibition, % at 10 µM. actives 1.4% (n = 360,000). AID 602449, 2012;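 active = inhibition of 50% or more, scaled per plate between neutral and stimulator controls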;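 note: 0% = DMSO wells given calcium and 100% = 1 mM EGTA wells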
V-ATPase pH: regulators of yeast V-ATPase proton pumping, primary screen, pHLuorin cytosolic pH fluorescence; S. cerevisiae; response, % at 10 µM; actives 0.37% (n = 350,000); AID 504577, 2011; in the data active = response mostly above about 7.3%, no sharp cut-off; inactive = mostly below about 5.4%; note: actives read high
Exocytosis inh: LAMP-1 surface exposure blockers, TALL-104 cells – cell-based, flow cytometry, MLPCN library, primary screen; inhibition, % at 10 µM; TALL-104 LAMP-1 surface exposure; cells stimulated with thapsigargin and PMA; actives 0.66% (n = 360,000);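 active = inhibition above about 55%, limit read from the data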
rCAG binder conf: small molecules binding CAG repeat RNA – biochemical, fluorescence, confirmation. r(CAG) RNA repeat, TO-PRO-1 dye displacement fluorescence. actives 70% (n = 4,300). inhibition, % at 3 µM. shares compounds with rCAG RNA binder. AID 652065, 2013;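 active = inhibition above a per-plate cutoff, the mean inhibition of sample wells plus 3 SD, cut at about 35% in these data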;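 note: loss of TO-PRO-1 fluorescence as compound displaces dye from 1x1 AA loop RNA; 0% = DMSO only wells and 100% = 100 µM mitoxantrone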
dCAG dye counter: displacement of TO-PRO-1 from CAG DNA duplex, counter-screen for rCAG RNA repeat binder project, biochemical, fluorescence, TO-PRO-1 dye, d(CAG) DNA oligo; actives 94% (n = 4,300); shares compounds with rCAG RNA binder; inhibition, % at 3 µM; AID 652068, 2013; d(CAG) DNA oligo TO-PRO-1 dye displacement;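 active = inhibition above its plate's cutoff, the mean test-well inhibition plus 3 SD, cut at about 4.8% in these data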;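 note: 0% = DNA dye mix with DMSO and 100% = 100 µM mitoxantrone; hits displace the dye from DNA and so lower well fluorescence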
DNA CAG DR: inhibitors of DNA CAG/GTC TO-PRO-1 complex, dose response, counter-screen for rCAG RNA repeat binder project, biochemical, fluorescence, TO-PRO-1 dye. AID 686960, 2013. actives 20% (n = 250). DNA CAG/GTC duplex TO-PRO-1 dye displacement fluorescence. IC50, µM. shares compounds with rCAG RNA binder; in the data active = IC50 below about 10 µM
Numbers without * were called inactive; i = inactive; nt = no result shown.

SMILES	T cell HTS	Beta2AR agonist	rCAG RNA binder	MPTP inh	V-ATPase pH	Exocytosis inh	rCAG binder conf	dCAG dye counter	others
CCCCCCCCN1C(=O)[C@@H](CC(=O)NCC2CCCCC2)C[C@@]2(C(=O)OC)C1=C[C@H](C(C)(C)C)O[C@@H]2C	nt	nt	1	nt	nt	nt	nt	nt
Cc1cccn2c(=O)c3cc(C#N)c(=NC(=O)c4ccccc4)n(Cc4ccco4)c3nc12	329	14	36*	-2	5	0	27	11*
Cc1cc(C)cc(-n2c(N)c(C(=O)Nc3c(C)n(C)n(-c4ccccc4)c3=O)c3nc4ccccc4nc32)c1	257	11	15	-1	2	-2	nt	nt
O=C(CSc1nc(O)c(Cc2ccccc2)c(=O)[nH]1)Nc1nnc(SCc2ccccc2)s1	135	-6	53*	2	-2	-6	28	7.5*
C[C@@H]1CC(=O)NN=C1c1ccc(NN=C(C#N)C#N)cc1	nt	nt	5	nt	nt	nt	nt	nt
CCOc1ccc(Br)cc1S(=O)(=O)Nc1cccc(S(=O)(=O)Nc2ccccc2C(=O)O)c1	476	1	78*	1	-1	9	83*	48*
COc1ccc(-n2c(O)c(/C=N/NS(=O)(=O)c3ccc(C)cc3)c3ccccc3c2=O)cc1OC	332	-362	66*	0	-4	-1	59*	24*
Cc1ccccc1OCC(=O)Nc1ccc(C(=O)Nc2ccccc2C(=O)O)cc1	886	2	49*	-1	-6	-6	73*	37*
COc1ccc(/C=C2\SC(=S)N(CCC(=O)Nc3ccccc3C(=O)O)C2=O)cc1	160	-1	8	2	-5	-17	nt	nt
Cc1ccc2nc(-c3cccc(Br)c3)c(Cc3ccccc3C(F)(F)F)n2c1	nt	nt	35*	0	nt	0	22	4.8*
CC(O)CNc1nc2c(c(=O)n(C)c(=O)n2C)n1Cc1cccc(C(F)(F)F)c1 (stereo not drawn)	434	-3	-8	0	5	0	nt	nt
Cc1noc(NS(=O)(=O)c2ccc(NC(=O)c3cc(S(=O)(=O)N(C)c4ccccc4)ccc3Cl)cc2)c1C	nt	4	77*	0	11	3	76*	41*
CCN(CC)S(=O)(=O)c1cccc(-c2n[nH]c(=S)n2/N=C/c2ccc(Br)cc2)c1	155	-8	78*	17	2	-1	83*	48*
Cc1ccc(N2NC(=O)/C(=C/c3ccc(-c4ccc(Cl)c(C(=O)O)c4)o3)C2=O)cc1C	618	7	8	-1	1	-2	nt	nt
CCN1CCc2c(sc(NC(=O)C3CCCCC3)c2C(=O)OC)C1	414	-12	-3	47	2	3	nt	nt
CCOC(=O)[C@]12CCCCC/C=C\1N(Cc1ccc(OC)cc1)C(=O)[C@H]2CC(=O)NCCCCc1ccccc1	nt	nt	3	nt	nt	nt	nt	nt
CCOC(=O)c1sc(N2C(=O)C(O)=C(C(=O)c3ccco3)C2c2ccc([N+](=O)[O-])cc2)nc1C (stereo not drawn)	i	5	80*	7	1	-2	85*	55*
Cc1ccc(OCC(=O)c2cc(C)n(CC(F)(F)F)c2C)c([N+](=O)[O-])n1	384	3	-3	0	5	3	nt	nt
O=C(Nc1ncc([N+](=O)[O-])s1)c1ccco1	402	3	1	0	8	4	nt	nt
